Measured values: ChEMBL document CHEMBL3414569, “Amino acid modified xanthone derivatives: novel, highly promising membrane-active antimicrobials for multidrug-resistant Gram-positive bacterial infections” (J Med Chem, 2015)
Values after ≈ are worked out from the molar mass of the structure shown. Active and inactive are the calls of the source.

Assays:
[1] = Induction of hemolysis in New Zealand white rabbit RBC after 1 hr; format: cell-based, Oryctolagus cuniculus, Erythrocyte; details: New Zealand white, red blood cells (RBC)
How it was run: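 Fresh red blood cells isolated from New Zealand white rabbits. Lysis measured over a compound concentration series; HC50 taken as the concentration lysing 50% of RBCs.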

[2] = Selectivity index, ratio of HC50 for induction of hemolysis in New Zealand white rabbit RBC to MIC for Bacillus cereus ATCC 11778
Staphylococcus aureus [3] = assay: Antimicrobial activity against methicillin sensitive Staphylococcus aureus isolates by broth macrodilution method; format: functional
Streptococcus = assay: Antimicrobial activity against Streptococcus isolates by broth macrodilution method; format: functional
Mus musculus [4] = assay: Toxicity in C57BL6 mouse eye assessed as effect on corneal clarity at 3 mg/ml applied topically 5 times/day for 4 days by slit lamp biomicroscopy; format: organism-based, Cornea; details: in vivo, topical_or_ocular, 96 h
How it was run: (§1)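 Three healthy wild-type C57BL6 mice (6−8 weeks) per treatment received 0.5, 1 or 3 mg/mL compound in 10 mM PBS. Applied topically to the eye 5 times/day for 4 days. Corneal clarity checked daily through day 4 by slit-lamp biomicroscopy; histological sections also inspected.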

Staphylococcus aureus [5] = assay: Antimicrobial activity against methicillin resistant Staphylococcus aureus DM21455 in absence of 4% BSA by broth macrodilution method; format: functional
How it was run: (§2)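 Broth macrodilution MIC in Mueller Hinton broth following CLSI guidelines. Inoculum was prepared by direct colony suspension from an 18−20 h tryptic soy agar plate.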

[6] = Selectivity index, ratio of HC50 for induction of hemolysis in New Zealand white rabbit RBC to MIC for Staphylococcus aureus DM09809R
Staphylococcus aureus [7] = assay: Antimicrobial activity against methicillin resistant Staphylococcus aureus isolates by broth macrodilution method; format: functional
Staphylococcus aureus [8] = assay: Antimicrobial activity against epidemic methicillin resistant Staphylococcus aureus isolates by broth macrodilution method; format: functional
Staphylococcus aureus [9] = assay: Antimicrobial activity against vancomycin-intermediate sensitive Staphylococcus aureus isolates by broth macrodilution method; format: functional
Staphylococcus aureus [10] = assay: Antimicrobial activity against methicillin resistant Staphylococcus aureus DM09809R by broth macrodilution method; format: functional; how it was run: as §2
Mus musculus [11] = assay: Toxicity in C57BL6 mouse eye assessed as effect on wound closure at 3 mg/ml applied topically 5 times/day for 4 days by slit lamp biomicroscopy; format: organism-based; details: in vivo, topical_or_ocular, 96 h
Staphylococcus aureus [12] = assay: Antimicrobial activity against methicillin resistant Staphylococcus aureus DM21455 by broth macrodilution method; format: functional; how it was run: as §2
Listeria monocytogenes = assay: Antimicrobial activity against Listeria monocytogenes isolates by broth macrodilution method; format: functional
[13] = Retention time of the compound; format: physicochemical
How it was run: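 Reverse-phase HPLC of 20 μL injections of a 10 μg/mL sample at 1 mL/min. Gradient: 5−55% ACN over 5 min, then 55−95% over 15 min.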

Corynebacterium jeikeium = assay: Antimicrobial activity against Corynebacterium jeikeium isolates by broth macrodilution method; format: functional
Staphylococcus aureus [14] = assay: Antimicrobial activity against multidrug resistant Staphylococcus aureus isolates by broth macrodilution method; format: functional
Staphylococcus aureus [15] = assay: Bactericidal activity against methicillin resistant Staphylococcus aureus DM21455 assessed as induction of bacterial killing at 2 times MIC after 30 mins by cell counting based time kill assay; format: functional
How it was run: (§3)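 Time-kill at 35 °C with colonies taken from an 18−20 h tryptic soy agar plate and suspended in CA-MHB at 10^5−10^6 CFU/mL, then drug added. Aliquots taken at set times were diluted 10-fold serially in D/E neutralization broth, spread on tryptic soy agar, incubated 48−72 h at 35 °C, and colonies counted. Strains: MRSA DM21455, vanA and vanB VRE.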

Staphylococcus aureus [16] = assay: Antimicrobial activity against Staphylococcus aureus ATCC 29213 by broth macrodilution method; format: functional; how it was run: as §2
Lipid bilayer [17] = assay: Binding affinity to DOPC large unilamellar vesicles by 1D 1H NMR spectroscopy
How it was run: (§4)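 Liposomes prepared as for the leakage LUVs: 30 mM DOPE/DOPG (75:25) or 30 mM DOPC. 1D 1H spectra of 1 mM compound recorded in water and in each liposome type at 600 MHz, 25 °C.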

Enterococcus [18] = assay: Antimicrobial activity against vancomycin-resistant Enterococcus isolates by broth macrodilution method; format: functional
Mus musculus [19] = assay: Toxicity in C57BL6 mouse eye assessed as inflammatory response at 3 mg/ml applied topically 5 times/day for 4 days by slit lamp biomicroscopy; format: organism-based; details: in vivo, topical_or_ocular, 96 h; how it was run: as §1
Mus musculus [20] = assay: Toxicity in C57BL6 mouse eye assessed as induction of toxicity related clinical signs at 3 mg/ml applied topically 5 times/day for 4 days; format: organism-based; details: in vivo, topical_or_ocular, 96 h; how it was run: as §1
Lipid bilayer [21] = assay: Binding affinity to DOPE/DOPG large unilamellar vesicles by 1D 1H NMR spectroscopy; how it was run: as §4
Bacillus cereus = assay: Antimicrobial activity against Bacillus cereus ATCC 11778 by broth macrodilution method; format: functional
How it was run: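 CLSI broth macrodilution in Mueller Hinton broth. Inoculum was made by direct colony suspension from colonies on an 18−20 h tryptic soy agar plate. The value is the MIC.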

Staphylococcus aureus [22] = assay: Antimicrobial activity against Staphylococcus aureus DM4001 by broth macrodilution method; format: functional; how it was run: as §2
Staphylococcus aureus [23] = assay: Antimicrobial activity against Staphylococcus aureus ATCC 29213 in absence of 4% BSA by broth macrodilution method; format: functional; how it was run: as §2
[24] = Selectivity index, ratio of HC50 for induction of hemolysis in New Zealand white rabbit RBC to MIC for Staphylococcus aureus DM21455
Staphylococcus aureus [25] = assay: Antimicrobial activity against Staphylococcus aureus ATCC 29213 infected in mouse cornea infection model assessed as reduction in viable bacterial count at 0.3% solution applied topically 5 times/day dosed 1 day after infection relative to control; format: functional
How it was run: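 Mouse cornea given three superficial 1 mm scratches on one eye under ketamine/xylazine, then 10 μL of S. aureus ATCC 29213 suspension (1 × 10^8 CFU/mL in USP phosphate buffer) applied topically. Treated topically 5 times/day from day 1 postinfection; PBS negative control; 4 mice/group killed on days 1, 2 and 3. Corneas homogenized in 0.9% NaCl with 0.25% BSA, plated in duplicate on TSA (48 h, 35 °C); log10 CFU/cornea.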

Lipid bilayer [26] = assay: Induction of vesicle leakage in DOPE/DOPG large unilamellar vesicles assessed as calcein release at 1/16 compound to lipid ratio by fluorescence assay; format: functional
How it was run: (§5)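 100 nm LUVs (DOPE/DOPG 75/25 or DOPC) made by film hydration in 80 mM calcein, 50 mM HEPES, 100 mM NaCl, 0.3 mM EDTA, pH 7.4. Then 7 freeze–thaw cycles, 15 extrusions and Sephadex G-50 clean-up. Compound added from DMF (<0.2%) at 50 μM final phospholipid. Fluorescence read at ex 490/em 520 nm for 30 min; 0.1% Triton X-100 set 100% lysis; three independent experiments.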

Enterococcus [27] = assay: Antimicrobial activity against vancomycin-sensitive Enterococcus isolates by broth macrodilution method; format: functional
Staphylococcus aureus [28] = assay: Bactericidal activity against methicillin resistant Staphylococcus aureus DM21455 assessed as induction of bacterial killing at 1 times MIC after 1 hr by cell counting based time kill assay; format: functional; how it was run: as §3
Staphylococcus aureus [29] = assay: Antimicrobial activity against methicillin resistant Staphylococcus aureus DM21455 in presence of 4% BSA by broth macrodilution method; format: functional
How it was run: (§6)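 MIC by CLSI broth macrodilution in Mueller Hinton broth, with BSA added to the bacterial suspension at a final 4% w/v. Inoculum was made by direct colony suspension from an 18−20 h tryptic soy agar plate.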

Staphylococcus aureus [30] = assay: Antimicrobial activity against Staphylococcus aureus ATCC 29213 at 0.5 times MIC measured after 17 passages by multistep passage drug resistance selection study relative to wild type Staphylococcus aureus ATCC 29213 before passage; format: functional
How it was run: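 Multipassage selection in S. aureus ATCC29213 across an eight-concentration dilution series. Growth was read after 20−22 h. Bacteria growing at 0.5 × MIC were repassaged into a fresh series, 17 passages in total. Resistance was defined as a more than 4-fold rise over the initial MIC.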

[31] = system: Staphylococcus epidermidis; assay: Antimicrobial activity against Staphylococcus epidermidis isolates by broth macrodilution method; format: functional
Lipid bilayer [32] = assay: Induction of vesicle leakage in DOPC large unilamellar vesicles assessed as calcein release at 1/16 compound to lipid ratio by fluorescence assay; format: functional; how it was run: as §5
Staphylococcus aureus [33] = assay: Antimicrobial activity against teicoplanin intermediate resistant Staphylococcus aureus isolates by broth macrodilution method; format: functional
Staphylococcus aureus [34] = assay: Antimicrobial activity against Staphylococcus aureus ATCC 29213 in presence of 4% BSA by broth macrodilution method; format: functional; how it was run: as §6
[35] = Selectivity index, ratio of HC50 for induction of hemolysis in New Zealand white rabbit RBC to MIC for Staphylococcus aureus DM4001

SMILES: COC(=O)[C@H](CCCNC(=N)N)NC(=O)COc1cc2oc3cc(OCC(=O)N[C@@H](CCCNC(=N)N)C(=O)OC)c(OC)c(CC=C(C)C)c3c(=O)c2c(O)c1CC=C(C)C
- HC50 at 1 h [1]: 232 µg/mL
- Selectivity Index [2]: 77
- MIC (Staphylococcus aureus [3]): 2 µg/mL (≈ 2.31 µM)
- MIC (Streptococcus): 4 µg/mL (≈ 4.61 µM)
- Activity (Mus musculus [4]): Non-toxic
- MIC (Staphylococcus aureus [5]): 3.12 µg/mL (≈ 3.6 µM)
- Selectivity Index [6]: 77
- MIC (Staphylococcus aureus [7]): 2 µg/mL (≈ 2.31 µM)
- MIC (Staphylococcus aureus [8]): 2 µg/mL (≈ 2.31 µM)
- MIC (Staphylococcus aureus [9]): 4 µg/mL (≈ 4.61 µM)
- MIC (Staphylococcus aureus [10]): 3 µg/mL (≈ 3.46 µM)
- Activity (Mus musculus [11]): Non-toxic
- MIC (Staphylococcus aureus [12]): 3 µg/mL (≈ 3.46 µM)
- MIC (Listeria monocytogenes): 4 µg/mL (≈ 4.61 µM)
- Retention_time [13]: 7.96 min
- MIC (Corynebacterium jeikeium): 4 µg/mL (≈ 4.61 µM)
- MIC (Staphylococcus aureus [14]): 2 µg/mL (≈ 2.31 µM)
- Activity (Staphylococcus aureus [15]): 99.9%
- MIC (Staphylococcus aureus [16]): 3 µg/mL (≈ 3.46 µM)
- Activity (Lipid bilayer [17]): inactive
- MIC (Enterococcus [18]): 2 µg/mL (≈ 2.31 µM)
- Activity (Mus musculus [19]): Non-toxic
- Activity (Mus musculus [20]): Non-toxic
- Activity (Lipid bilayer [21]): Active
- MIC (Bacillus cereus): 2 µg/mL (≈ 2.31 µM)
- MIC (Staphylococcus aureus [22]): 2 µg/mL (≈ 2.31 µM)
- MIC (Staphylococcus aureus [23]): 1.56 µg/mL (≈ 1.8 µM)
- Selectivity Index [24]: 77
- inhibition (INH) (Staphylococcus aureus [25]): 99.7%
- Activity (Lipid bilayer [26]): 68%
- MIC (Enterococcus [27]): 2 µg/mL (≈ 2.31 µM)
- Activity (Staphylococcus aureus [28]): 99.9%
- MIC (Staphylococcus aureus [29]): 6.25 µg/mL
- Activity (Staphylococcus aureus [30]): Active
- MIC [31]: 2 µg/mL (≈ 2.31 µM)
- Activity (Lipid bilayer [32]): 32%
- MIC (Staphylococcus aureus [33]): 2 µg/mL (≈ 2.31 µM)
- MIC (Staphylococcus aureus [34]): 3.12 µg/mL
- Selectivity Index [35]: 77
